Data from ChEMBL document CHEMBL4725348, “Rational Design and Evaluation of 6-(Pyrimidin-2-ylamino)-3,4-dihydroquinoxalin-2(1H)-ones as Polypharmacological Inhibitors of BET and Kinases” (J Med Chem, 2020).
Each block holds one compound with its values, some of them ahead of it.

Key:
[1] = molecular target: Cyclin-dependent kinase 6 (Homo sapiens) (UniProt Q00534); test: Inhibition of CDK6 (unknown origin) at 1 uM relative to control
[2] = molecular target: T1, Aurora kinase A (Homo sapiens) (UniProt O14965); test: Inhibition AuroraA (unknown origin) at 100 nM relative to control
T1 sequence (whole entry): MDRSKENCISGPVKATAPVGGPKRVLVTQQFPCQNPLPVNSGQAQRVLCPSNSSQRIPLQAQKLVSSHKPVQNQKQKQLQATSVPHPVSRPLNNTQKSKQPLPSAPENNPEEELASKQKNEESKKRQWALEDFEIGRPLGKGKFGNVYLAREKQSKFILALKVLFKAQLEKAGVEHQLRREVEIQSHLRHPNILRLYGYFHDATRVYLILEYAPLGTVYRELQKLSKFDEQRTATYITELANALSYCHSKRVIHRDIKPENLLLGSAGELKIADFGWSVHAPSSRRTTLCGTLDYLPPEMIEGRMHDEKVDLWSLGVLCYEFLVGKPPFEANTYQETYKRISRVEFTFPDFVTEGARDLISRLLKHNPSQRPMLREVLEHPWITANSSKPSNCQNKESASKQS

[3] = molecular target: T1, Aurora kinase A (Homo sapiens); test: Inhibition AuroraA (unknown origin) at 1 uM relative to control
[4] = molecular target: Phosphatidylinositol 4,5-bisphosphate 3-kinase catalytic subunit alpha isoform (Homo sapiens) (UniProt P42336); test: Inhibition PI3Kalpha (unknown origin) at 1 uM relative to control
Phosphatidylinositol 4,5-bisphosphate 3-kinase catalytic subunit alpha isoform (Homo sapiens), sequence (P42336 whole entry, canonical isoform): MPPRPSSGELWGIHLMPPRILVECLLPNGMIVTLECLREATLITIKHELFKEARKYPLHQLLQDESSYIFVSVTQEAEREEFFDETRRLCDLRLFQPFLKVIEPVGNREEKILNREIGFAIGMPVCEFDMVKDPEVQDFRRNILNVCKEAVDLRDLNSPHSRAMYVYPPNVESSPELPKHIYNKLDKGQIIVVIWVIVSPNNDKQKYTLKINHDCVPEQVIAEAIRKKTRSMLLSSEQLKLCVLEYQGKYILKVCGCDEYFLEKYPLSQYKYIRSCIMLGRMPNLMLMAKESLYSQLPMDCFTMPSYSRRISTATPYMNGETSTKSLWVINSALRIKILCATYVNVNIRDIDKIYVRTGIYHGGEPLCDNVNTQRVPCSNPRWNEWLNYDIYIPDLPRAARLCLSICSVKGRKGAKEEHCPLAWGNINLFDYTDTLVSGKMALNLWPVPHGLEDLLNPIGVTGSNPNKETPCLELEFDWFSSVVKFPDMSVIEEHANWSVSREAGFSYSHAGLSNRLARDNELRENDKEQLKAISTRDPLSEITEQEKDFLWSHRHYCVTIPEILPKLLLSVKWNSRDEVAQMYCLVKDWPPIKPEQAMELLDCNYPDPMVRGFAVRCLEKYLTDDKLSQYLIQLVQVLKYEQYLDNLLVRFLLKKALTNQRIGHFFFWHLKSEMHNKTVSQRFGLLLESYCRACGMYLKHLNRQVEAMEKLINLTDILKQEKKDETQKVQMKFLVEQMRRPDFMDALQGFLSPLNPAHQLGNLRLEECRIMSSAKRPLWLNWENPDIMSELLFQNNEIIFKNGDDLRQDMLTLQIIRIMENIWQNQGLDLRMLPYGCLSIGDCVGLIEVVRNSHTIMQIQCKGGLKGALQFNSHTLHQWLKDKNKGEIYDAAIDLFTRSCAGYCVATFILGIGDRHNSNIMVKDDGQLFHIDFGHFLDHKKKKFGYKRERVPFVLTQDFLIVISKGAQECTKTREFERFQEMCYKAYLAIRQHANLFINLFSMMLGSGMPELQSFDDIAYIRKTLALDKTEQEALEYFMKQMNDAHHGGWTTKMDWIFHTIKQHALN

[5] = molecular target: T2, Bromodomain-containing protein 4 (Homo sapiens, UniProt O60885); test: Inhibition of His6-tagged BRD4 bromodomain 1 (unknown origin) expressed in Escherichia coli Bl21(DE3) cells incubated for 4 hrs by FP assay
Outline: (§1)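 Fluorescence polarization. Purified bromodomain (His6 tag removed with TEV, size-exclusion purified) equilibrated with fluorescent ligand. Compound or DMSO (2‰ final) then added and left 4 h at room temperature in the dark. Anisotropy read at ex 485/em 530 nm. IC50 values are means of at least two independent experiments; single-point inhibition tested at the listed concentration.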

[6] = molecular target: T3, Cyclin-dependent kinase 9 (Homo sapiens, UniProt P50750); test: Inhibition of human CDK9 at 100 nM by mobility shift assay relative to control
T3 sequence (P50750 whole entry): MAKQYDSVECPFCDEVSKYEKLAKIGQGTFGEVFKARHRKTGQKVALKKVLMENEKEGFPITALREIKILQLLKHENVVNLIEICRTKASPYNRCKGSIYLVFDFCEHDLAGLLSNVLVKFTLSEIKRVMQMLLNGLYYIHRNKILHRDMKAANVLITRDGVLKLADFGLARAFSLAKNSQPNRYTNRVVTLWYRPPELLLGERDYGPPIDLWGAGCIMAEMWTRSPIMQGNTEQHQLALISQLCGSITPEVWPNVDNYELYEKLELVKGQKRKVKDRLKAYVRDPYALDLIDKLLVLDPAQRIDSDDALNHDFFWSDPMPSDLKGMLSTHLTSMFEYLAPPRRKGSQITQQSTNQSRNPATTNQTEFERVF
Outline: (§2)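 Recombinant CDK9 incubated with compound and CTD3 peptide substrate. Activity read by Caliper mobility-shift; Dinaciclib served as positive control. IC50 values are means of at least two independent experiments.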

[7] = molecular target: Cyclin-dependent kinase 6 (Homo sapiens) (UniProt Q00534); test: Inhibition of CDK6 (unknown origin) at 100 nM relative to control
[8] = molecular target: Phosphatidylinositol 4,5-bisphosphate 3-kinase catalytic subunit alpha isoform (Homo sapiens) (UniProt P42336); test: Inhibition PI3Kalpha (unknown origin) at 100 nM relative to control
[9] = molecular target: T3, Cyclin-dependent kinase 9; test: Inhibition of human CDK9 at 1 uM by mobility shift assay relative to control; outline: as §2
[10] = molecular target: T3, Cyclin-dependent kinase 9; test: Inhibition of human CDK9 by mobility shift assay relative to control; outline: as §2
[11] = molecular target: ALK tyrosine kinase receptor (Homo sapiens, UniProt Q9UM73); test: Inhibition of ALK (unknown origin)
ALK tyrosine kinase receptor, sequence (Q9UM73 whole entry): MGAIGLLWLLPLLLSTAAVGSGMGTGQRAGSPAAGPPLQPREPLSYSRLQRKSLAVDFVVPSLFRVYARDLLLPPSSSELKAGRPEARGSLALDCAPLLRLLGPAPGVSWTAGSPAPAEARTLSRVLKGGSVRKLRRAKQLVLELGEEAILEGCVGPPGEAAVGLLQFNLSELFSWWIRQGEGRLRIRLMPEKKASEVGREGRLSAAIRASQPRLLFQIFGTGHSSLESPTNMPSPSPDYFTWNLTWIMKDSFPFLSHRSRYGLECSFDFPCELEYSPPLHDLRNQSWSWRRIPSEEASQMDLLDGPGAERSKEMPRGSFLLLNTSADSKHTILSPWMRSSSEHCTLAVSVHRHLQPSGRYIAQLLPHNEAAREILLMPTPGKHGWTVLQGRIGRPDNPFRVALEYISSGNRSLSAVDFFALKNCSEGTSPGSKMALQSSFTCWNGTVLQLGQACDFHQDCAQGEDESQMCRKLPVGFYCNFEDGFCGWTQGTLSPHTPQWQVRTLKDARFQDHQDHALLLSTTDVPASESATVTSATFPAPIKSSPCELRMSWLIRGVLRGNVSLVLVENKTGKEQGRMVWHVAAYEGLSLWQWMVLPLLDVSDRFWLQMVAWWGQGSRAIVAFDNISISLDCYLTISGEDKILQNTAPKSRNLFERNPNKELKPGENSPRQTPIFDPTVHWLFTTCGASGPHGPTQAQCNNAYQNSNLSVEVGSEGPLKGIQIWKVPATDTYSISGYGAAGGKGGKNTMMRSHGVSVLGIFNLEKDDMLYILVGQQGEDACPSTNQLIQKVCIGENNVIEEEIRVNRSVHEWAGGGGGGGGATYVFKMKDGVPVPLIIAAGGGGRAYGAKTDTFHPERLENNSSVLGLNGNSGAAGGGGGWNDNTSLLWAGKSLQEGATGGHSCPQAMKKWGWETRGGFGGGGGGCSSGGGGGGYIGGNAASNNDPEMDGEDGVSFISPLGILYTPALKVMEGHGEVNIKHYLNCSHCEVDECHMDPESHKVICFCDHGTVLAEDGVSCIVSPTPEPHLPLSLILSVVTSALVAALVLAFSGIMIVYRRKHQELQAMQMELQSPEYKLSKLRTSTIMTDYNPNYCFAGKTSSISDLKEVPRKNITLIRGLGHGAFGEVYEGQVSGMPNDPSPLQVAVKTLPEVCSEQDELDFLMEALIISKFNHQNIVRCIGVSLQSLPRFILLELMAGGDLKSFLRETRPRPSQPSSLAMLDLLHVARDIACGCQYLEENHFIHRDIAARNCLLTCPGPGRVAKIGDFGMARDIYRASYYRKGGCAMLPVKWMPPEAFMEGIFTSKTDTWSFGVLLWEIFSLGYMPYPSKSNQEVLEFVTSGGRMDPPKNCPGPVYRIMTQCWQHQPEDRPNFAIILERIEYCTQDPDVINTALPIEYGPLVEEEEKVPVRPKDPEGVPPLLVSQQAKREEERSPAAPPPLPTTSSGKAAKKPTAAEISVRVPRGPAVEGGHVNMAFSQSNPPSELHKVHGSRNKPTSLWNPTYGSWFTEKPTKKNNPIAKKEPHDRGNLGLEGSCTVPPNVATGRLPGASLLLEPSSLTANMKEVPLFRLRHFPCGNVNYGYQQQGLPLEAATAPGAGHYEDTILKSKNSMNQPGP

[12] = molecular target: T2, Bromodomain-containing protein 4; test: Inhibition of His6-tagged BRD4 bromodomain 1 (unknown origin) expressed in Escherichia coli Bl21(DE3) cells at 10 uM incubated for 4 hrs by FP assay relative to control; outline: as §1
[13] = molecular target: T2, Bromodomain-containing protein 4; test: Inhibition of His6-tagged BRD4 bromodomain 1 (unknown origin) expressed in Escherichia coli Bl21(DE3) cells at 1 uM incubated for 4 hrs by FP assay relative to control; outline: as §1
[14] = molecular target: T3, Cyclin-dependent kinase 9; test: Inhibition of CDK9 in human HCT-116 cells assessed as reduction in phosphorylation of […] protein expression at 50 to 500 nM after 24 hrs by Western blot analysis; type: cell-based; details: dose nM 50-500, time 24.0 hrs
Outline: (§3)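 HCT-116 cells plated 24 h, then treated 24 h at 0, 50, 100, 250 or 500 nM. Lysates immunoblotted for p-AR and p-RNA Pol II CTD with GAPDH as loading control; bands quantified and normalized.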

[15] = molecular target: T3, Cyclin-dependent kinase 9; test: Inhibition of CDK9 in human HCT-116 cells assessed as reduction in phosphorylation of AR protein expression at 50 to 500 nM after 24 hrs by Western blot analysis; type: cell-based; details: dose nM 50-500, time 24.0 hrs; outline: as §3

Cyclin-dependent kinase 6 (Homo sapiens), sequence (Q00534 whole entry, canonical isoform): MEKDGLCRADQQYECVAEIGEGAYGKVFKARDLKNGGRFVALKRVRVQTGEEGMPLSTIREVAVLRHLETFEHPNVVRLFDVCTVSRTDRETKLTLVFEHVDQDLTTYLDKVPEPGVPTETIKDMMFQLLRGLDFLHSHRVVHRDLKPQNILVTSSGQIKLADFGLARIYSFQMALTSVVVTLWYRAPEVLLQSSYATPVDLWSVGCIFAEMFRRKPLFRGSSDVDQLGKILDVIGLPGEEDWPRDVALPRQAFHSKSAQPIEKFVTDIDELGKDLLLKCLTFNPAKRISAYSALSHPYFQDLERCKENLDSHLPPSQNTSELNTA

SMILES: COc1cc(F)ccc1-c1ccnc(Nc2ccc3c(c2)N(C(C)C)[C@H](C)C(=O)N3C)n1
IC50 [5]: 497 nM | IC50 [10]: 46.9 nM

SMILES: CCOc1cc(C2CCN(C)CC2)ccc1Nc1ncc2c(n1)N(Cc1cc(C)cs1)[C@H](CC)C(=O)N2C
IC50 [11]: 17 nM

SMILES: CCNc1cccc(-c2ccnc(Nc3ccc4c(c3)N(C(C)C)[C@H](C)C(=O)N4C)n2)c1
IC50 [5]: 319 nM | IC50 [10]: 37.8 nM

SMILES: CC(C)N1c2cc(Nc3nccc(-c4c[nH]c5ccccc45)n3)ccc2N(C)C(=O)[C@H]1C
IC50 [5]: 329 nM | inhibition [6]: 7.6% | inhibition [9]: 58.6%

SMILES: CC(C)N1c2cc(Nc3nccc(-c4cccc(NC5CCCCC5)c4)n3)ccc2N(C)C(=O)[C@H]1C
inhibition [12]: 13% | IC50 [10]: 169 nM

SMILES: Cc1ccccc1-c1ccnc(Nc2ccc3c(c2)N(C(C)C)[C@H](C)C(=O)N3C)n1
IC50 [5]: 271 nM | inhibition [6]: 1.5% | inhibition [9]: 1%

SMILES: CC(C)N1c2cc(Nc3nccc(-c4cccc(NC5CCCC5)c4)n3)ccc2N(C)C(=O)[C@H]1C
inhibition [12]: 11% | IC50 [10]: 122 nM

SMILES: CC(C)N1c2cc(Nc3cccc(-c4ccccc4)c3)ccc2N(C)C(=O)[C@H]1C
inhibition [1]: 0.9% | inhibition [2]: -3.4% | inhibition [3]: -1.5% | inhibition [4]: 6.1% | IC50 [5]: 357 nM | inhibition [6]: -6.1% | inhibition [7]: 1.8% | inhibition [8]: -4.8% | inhibition [9]: 1.3%

SMILES: COc1ccccc1-c1ccnc(Nc2ccc3c(c2)N(C(C)C)[C@H](C)C(=O)N3C)n1
inhibition [1]: 8.1% | inhibition [2]: 37.4% | inhibition [3]: 86.8% | inhibition [4]: 0.1% | IC50 [5]: 477 nM | inhibition [6]: 67.9% | inhibition [7]: 2.3% | inhibition [8]: -2.1% | inhibition [9]: 104%

SMILES: Cc1noc(C)c1-c1cccc(Nc2nccc(-c3ccccc3)n2)c1
inhibition [13]: 2.2%

SMILES: COc1ccc(-c2ccnc(Nc3ccc4c(c3)N(C(C)C)[C@H](C)C(=O)N4C)n2)cc1
IC50 [5]: 535 nM | IC50 [10]: 31.7 nM

SMILES: CC(C)Nc1cccc(-c2ccnc(Nc3ccc4c(c3)N(C(C)C)[C@H](C)C(=O)N4C)n2)c1
IC50 [5]: 268 nM | IC50 [10]: 50.9 nM

SMILES: CC(C)N1c2cc(Nc3nccc(-c4ccc(N)cc4)n3)ccc2N(C)C(=O)[C@H]1C
IC50 [5]: 480 nM | IC50 [10]: 48.9 nM

SMILES: COc1ccccc1-c1cccc(Nc2ccc3c(c2)N(C(C)C)[C@H](C)C(=O)N3C)c1
inhibition [1]: -0.1% | inhibition [2]: 1.1% | inhibition [3]: -0.8% | inhibition [4]: 3% | IC50 [5]: 820 nM | inhibition [6]: -3% | inhibition [7]: -1.4% | inhibition [8]: -2.6% | inhibition [9]: 3.8%

SMILES: CC(C)N1c2cc(Nc3cccc(-c4cccc(C#N)c4)c3)ccc2N(C)C(=O)[C@H]1C
inhibition [1]: -3.3% | inhibition [2]: -3% | inhibition [3]: -1.8% | inhibition [4]: 5.2% | IC50 [5]: 666 nM | inhibition [6]: 2% | inhibition [7]: 2.3% | inhibition [8]: -0.1% | inhibition [9]: -4.1%

SMILES: CC(C)N1c2cc(Nc3nccc(-c4cccc5[nH]ccc45)n3)ccc2N(C)C(=O)[C@H]1C
IC50 [5]: 288 nM | IC50 [10]: 13.8 nM

SMILES: Cc1noc(C)c1-c1cccc(Nc2nccc(-c3ccncc3)n2)c1
inhibition [13]: 37.7%

SMILES: CC(C)N1c2cc(Nc3nccc(-c4cccc(Nc5ccccc5)c4)n3)ccc2N(C)C(=O)[C@H]1C
inhibition [6]: 8.8% | inhibition [9]: 47.8%

SMILES: CC(C)N1c2cc(Nc3nccc(-c4ccccc4N)n3)ccc2N(C)C(=O)[C@H]1C
IC50 [5]: 251 nM | IC50 [10]: 39.2 nM

SMILES: COc1cccc(-c2ccnc(Nc3ccc4c(c3)N(C(C)C)[C@H](C)C(=O)N4C)n2)c1
IC50 [5]: 965 nM | IC50 [10]: 126 nM

SMILES: Cc1cccc(-c2ccnc(Nc3ccc4c(c3)N(C(C)C)[C@H](C)C(=O)N4C)n2)c1
IC50 [5]: 760 nM | IC50 [10]: 196 nM

SMILES: Cc1ccc(-c2ccnc(Nc3ccc4c(c3)N(C(C)C)[C@H](C)C(=O)N4C)n2)cc1
IC50 [5]: 5850 nM | IC50 [10]: 488 nM

SMILES: COc1cc(F)ccc1-c1ncnc(Nc2cccc(C[S@](C)(=N)=O)c2)n1
inhibition [14]: Dose-dependent effect | inhibition [15]: Dose-dependent effect

The remaining lines, values ahead:

inhibition [1]: 0.7% | inhibition [2]: -6.1% | inhibition [3]: 14.2% | inhibition [4]: -1% | IC50 [5]: 77.3 nM | inhibition [6]: 2.2% | inhibition [7]: 2.7% | inhibition [8]: -4.1% | inhibition [9]: 0.7%
SMILES: CC(C)N1c2cc(Nc3cccc(-c4ccncc4)c3)ccc2N(C)C(=O)[C@H]1C

inhibition [1]: 4.8% | inhibition [2]: 10.6% | inhibition [4]: 22.9% | IC50 [5]: 193 nM | inhibition [6]: 83.4% | inhibition [7]: -0.8% | inhibition [8]: 0% | inhibition [9]: 102%
SMILES: CC(C)N1c2cc(Nc3nccc(-c4ccccc4)n3)ccc2N(C)C(=O)[C@H]1C

IC50 [5]: 173 nM | IC50 [10]: 22 nM
SMILES: CNc1cccc(-c2ccnc(Nc3ccc4c(c3)N(C(C)C)[C@H](C)C(=O)N4C)n2)c1

IC50 [5]: 75.9 nM | IC50 [10]: 79.8 nM
SMILES: CC(C)N1c2cc(Nc3nccc(-c4cccc5cnccc45)n3)ccc2N(C)C(=O)[C@H]1C

IC50 [5]: 58.1 nM | IC50 [10]: 23 nM
SMILES: CC(C)N1c2cc(Nc3ncc(Cl)c(-c4cncc5ccccc45)n3)ccc2N(C)C(=O)[C@H]1C

inhibition [1]: 7.7% | inhibition [2]: 4% | inhibition [3]: 43.7% | inhibition [4]: 82.4% | IC50 [5]: 83 nM | inhibition [6]: 94.5% | inhibition [7]: 0.2% | inhibition [8]: 37.5% | inhibition [9]: 98%
SMILES: CC(C)N1c2cc(Nc3nccc(-c4ccncc4)n3)ccc2N(C)C(=O)[C@H]1C

IC50 [5]: 25.3 nM | IC50 [10]: 19.8 nM
SMILES: CC(C)N1c2cc(Nc3nccc(-c4ccnc5ccccc45)n3)ccc2N(C)C(=O)[C@H]1C

IC50 [5]: 115 nM | IC50 [10]: 183 nM
SMILES: Cc1c(N)cccc1-c1ccnc(Nc2ccc3c(c2)N(C(C)C)[C@H](C)C(=O)N3C)n1

IC50 [5]: 81.3 nM | IC50 [10]: 23.9 nM
SMILES: CC(C)N1c2cc(Nc3ncc(F)c(-c4cncc5ccccc45)n3)ccc2N(C)C(=O)[C@H]1C

IC50 [5]: 168 nM | IC50 [10]: 110 nM
SMILES: CC(C)N1c2cc(Nc3nccc(-c4cccc5nn(C)cc45)n3)ccc2N(C)C(=O)[C@H]1C

IC50 [5]: 236 nM | IC50 [10]: 151 nM
SMILES: Cc1ccc(N)cc1-c1ccnc(Nc2ccc3c(c2)N(C(C)C)[C@H](C)C(=O)N3C)n1

IC50 [5]: 120 nM | IC50 [10]: 5.9 nM
SMILES: CC(C)N1c2cc(Nc3nccc(-c4cccc(N)c4)n3)ccc2N(C)C(=O)[C@H]1C

IC50 [5]: 15.2 nM | IC50 [10]: 81.6 nM
SMILES: CC(C)N1c2cc(Nc3nccc(-c4cccc5ncccc45)n3)ccc2N(C)C(=O)[C@H]1C

IC50 [5]: 27 nM | IC50 [10]: 67 nM
SMILES: CC(C)N1c2cc(Nc3nccc(-c4cccc5c4CCCN5)n3)ccc2N(C)C(=O)[C@H]1C

inhibition [1]: 2.8% | inhibition [2]: 8.7% | inhibition [3]: 54.4% | inhibition [4]: 63.1% | IC50 [5]: 161 nM | inhibition [6]: 25.2% | inhibition [7]: -0.8% | inhibition [8]: 14.1% | inhibition [9]: 71.8%
SMILES: CC(C)N1c2cc(Nc3nccc(-c4cccc(C#N)c4)n3)ccc2N(C)C(=O)[C@H]1C

IC50 [5]: 19.1 nM | IC50 [10]: 100 nM
SMILES: Cc1cnc(Nc2ccc3c(c2)N(C(C)C)[C@H](C)C(=O)N3C)nc1-c1cncc2ccccc12

IC50 [5]: 156 nM | IC50 [10]: 578 nM
SMILES: Cc1cc(F)ccc1-c1ccnc(Nc2ccc3c(c2)N(C(C)C)[C@H](C)C(=O)N3C)n1
